A selection: hits, their analogues and other compounds. The true share with any hit is near 1.3%.
CendR NRP1 mod = alters CendR peptide binding to human NRP-1. O14786. FAM-RPARPAR peptide binding to NRP-1, fluorescence polarization. inhibition, % at 25 µM. actives 0.85% (n = 360,000);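 active = inhibition or corrected inhibition above about 18%, plus a signal ratio from 0.5 to 1.5, limit read from the data, passing the limit was not always enough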
Target sequence (O14786 whole entry, looked up): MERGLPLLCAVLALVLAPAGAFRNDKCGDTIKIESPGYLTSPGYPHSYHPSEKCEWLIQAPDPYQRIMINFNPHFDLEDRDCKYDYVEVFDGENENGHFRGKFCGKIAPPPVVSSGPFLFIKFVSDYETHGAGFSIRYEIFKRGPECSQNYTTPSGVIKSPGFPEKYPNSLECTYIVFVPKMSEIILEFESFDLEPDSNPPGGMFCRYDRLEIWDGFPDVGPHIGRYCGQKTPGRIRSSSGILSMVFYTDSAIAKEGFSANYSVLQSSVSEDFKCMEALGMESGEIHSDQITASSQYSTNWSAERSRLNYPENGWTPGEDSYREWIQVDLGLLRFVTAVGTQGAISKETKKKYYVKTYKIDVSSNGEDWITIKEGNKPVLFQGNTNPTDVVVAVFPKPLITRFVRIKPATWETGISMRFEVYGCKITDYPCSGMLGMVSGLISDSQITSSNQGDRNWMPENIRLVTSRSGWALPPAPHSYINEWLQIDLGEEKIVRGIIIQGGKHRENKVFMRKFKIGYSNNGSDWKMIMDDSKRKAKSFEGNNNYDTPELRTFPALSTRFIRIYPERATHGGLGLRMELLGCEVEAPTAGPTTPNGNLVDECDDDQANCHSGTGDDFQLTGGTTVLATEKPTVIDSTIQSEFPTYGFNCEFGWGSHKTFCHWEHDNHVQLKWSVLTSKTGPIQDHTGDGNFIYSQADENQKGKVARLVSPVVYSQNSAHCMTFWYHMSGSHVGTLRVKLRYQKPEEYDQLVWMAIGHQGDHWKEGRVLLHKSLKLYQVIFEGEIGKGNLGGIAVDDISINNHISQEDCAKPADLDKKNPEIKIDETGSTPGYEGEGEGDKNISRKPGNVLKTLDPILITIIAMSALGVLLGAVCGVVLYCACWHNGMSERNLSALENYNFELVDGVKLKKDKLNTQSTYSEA
DDE Tn6 FP inh = disrupts Tn6 cyclic peptide binding to fibrin D-Dimer-E complex | P02675 | Fibrin DD(E) TRITC-Tn6 fluorescence polarization displacement | inhibition, % at 8.3 µM | actives 0.21% (n = 370,000) | AID 720509;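 active = inhibition above a per-campaign cutoff: mean of compounds within control limits plus 3 SD, cut at about 15% in these data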
DDE Tn7 FP inh = disrupts Tn7 cyclic peptide binding to fibrin D-Dimer-E complex; P02675; FP displacement of FITC-Tn7 peptide from fibrin DD(E); 0% = median of compound wells per plate; inhibition, % at 8.3 µM; actives 0.13% (n = 370,000);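 active = inhibition above the mean of compounds falling within the control limits plus 3 SD of them, cut at about 14% in these data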
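assay system = human clot-derived fibrin DD(E) complex | quantity = Fibrin-DD(E) at 2 µM final | timing = 10 min preincubation, 3 h with tracer, room temperature | signal = fluorescence polarization | measure = percent inhibition | benchmarks = high control wells with 10 µM unlabelled Aha-Tn7 peptide (full inhibition) | replicates = singlicate testing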
aDG glyco up = alpha-DG glycosylation activation; AID 624168; Pro5-aDG cells, alpha-DG glycosylation AlphaScreen (IIH6); 0% Pro5, 100% B10-LARGE cell signal; actives 0.22% (n = 360,000); activation, % at 10 µM;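 active = activation of at least 8% versus controls, or a plate z-score of at least 8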;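 also: Pro5 are CHO cells carrying HIG-tagged alpha-DG that lacks glycosylation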
Large screens that a line does not name were inactive.

C[C@H](CO)N1C[C@H](C)[C@@H](CN(C)S(=O)(=O)c2ccc(F)cc2)Oc2ccc(NC(=O)Nc3ccccc3)cc2C1=O	none
COc1cc(C(=O)c2c(C)c(CCC#N)n3ccccc23)cc(OC)c1OC	CendR NRP1 mod 21
O=C(Nc1ccc(N2CCN(C(=O)c3ccc(Cl)cc3)CC2)cc1)c1ccc2c(c1)OCCO2	aDG glyco up 4.0
Cc1ncc([N+](=O)[O-])n1S(=O)(=O)c1ccc2c(c1)OCCO2	none
CCOC(=O)C1=CCN(S(=O)(=O)c2ccc(Br)cc2)C1c1cccc(F)c1 (configuration not stated)	none (no result: CendR NRP1 mod, aDG glyco up)
CN(C(=O)COC(=O)c1ccccc1SCC(=O)N1CCCC1)C1CCS(=O)(=O)C1 (configuration not stated)	CendR NRP1 mod 20
O=C(O)c1ccc(NC2=C(Cl)C(=O)c3ccccc3C2=O)cc1	CendR NRP1 mod 29
COc1ccc(-c2coc3cc(OC(C)=O)c(OC)cc3c2=O)cc1	CendR NRP1 mod 25
O=S(=O)(c1ccccc1)c1nc(-c2ccc(F)cc2)oc1N1CCOCC1	CendR NRP1 mod 22
COc1ccc(S(=O)(=O)N2CCOCC2)cc1NC(=O)c1ccc(S(=O)(=O)N(C)c2ccccc2OC)cc1	none
CCCCN=C(N)NC(=O)c1ccccc1	none (no result: CendR NRP1 mod, aDG glyco up)
O=S(=O)(NCc1csc(-c2cccs2)n1)c1cccs1	CendR NRP1 mod 34.8
O=C(OC12CCCN(C1)/C(=C/c1cccc(Cl)c1)C2)C1CCCC1 (configuration not stated)	none (no result: CendR NRP1 mod, aDG glyco up)
C[C@@H]1CN([C@H](C)CO)C(=O)CCCn2nncc2CO[C@@H]1CN(C)C(=O)Nc1ccccc1	none (no result: CendR NRP1 mod, aDG glyco up)
Cc1c(-n2cc(C(=O)O)c(=O)c3cc(F)c(N4CCCC(O)C4)c(F)c32)c(=O)n(-c2ccccc2)n1C (configuration not stated)	none
Cc1cccc(OCC(=O)NCc2ccccc2)c1	none
COc1ccc(-c2cc(C(F)(F)F)nc(N3CCOCC3)n2)cc1	none
Cc1cnccc1CNC(=O)CC1C(=O)NCCN1CC(C)(C)C (configuration not stated)	CendR NRP1 mod 26
O=S(=O)(c1ccccc1)N1N=C(c2cccs2)CC1c1cccc(O)c1 (configuration not stated)	none
Cc1ccc(-c2cc(-c3nnc(SCC(=O)Nc4ccc(OCc5ccccc5)cc4)n3N)[nH]n2)cc1	none (no result: CendR NRP1 mod, aDG glyco up)
CCN(CC)CCCNC1=C(Cl)C(=O)c2ccccc2C1=O	aDG glyco up 9.2
CCOC(=O)CSc1nc2nc(C)cc(C)n2n1	none
O=C(Cc1c[nH]c2ccccc12)Nc1ccc(Nc2cccnc2)cc1	none (no result: CendR NRP1 mod, aDG glyco up)
Cc1cc(C(=O)N/N=C/C=C/c2ccc3c(c2)OCO3)n[nH]1	CendR NRP1 mod 27
N#Cc1ccc(C2CC(OCCF)=CC(=O)O2)cc1 (configuration not stated)	none
Cc1c(C)[n+](=O)c(C)c(C)n1[O-]	CendR NRP1 mod 28.6
COc1ccc(CC(=O)NCc2ccc3c(c2)cc(C)n3C)cc1OC	none
Cc1cccc(N2C(=O)c3ccc(C(=O)Nc4ccccn4)cc3C2=O)c1	none
COCc1cc(=O)[nH]c(/N=C(\N)Nc2ccc(C)cc2C)n1	CendR NRP1 mod 27
CC(=O)Nc1ccc(S(=O)(=O)NN=c2sc3ccccc3n2C)cc1N	none
C[C@H]1CN([C@@H](C)CO)C(=O)CCCn2cc(nn2)CO[C@@H]1CN(C)S(=O)(=O)c1ccc(Oc2ccccc2)cc1	none
COc1ccc(CC(=O)OCc2cc3ccccc3[nH]c2=O)cc1	CendR NRP1 mod 25
CCn1c(SCC(=O)N2CCN(c3ccc(F)cc3)CC2)nc2ccccc2c1=O	CendR NRP1 mod 29
CC(C)NC1=C(Cl)C(=O)c2ccccc2C1=O	aDG glyco up 6.3
CC1=[N+](C)N(c2ccccc2)C(=O)C1N=Cc1ccccc1Cl (configuration not stated)	CendR NRP1 mod 18
Cc1ccc(N(Cc2cc(=O)[nH]c3ccccc23)C(=O)CCl)c(C)c1	none
Cc1ccc(S(=O)(=O)N2CCCC2C(=O)N2CCc3ccccc3C2)cc1 (configuration not stated)	none (no result: CendR NRP1 mod, aDG glyco up)
O=C(c1ccccc1)c1ccccc1C(=O)c1ccccc1	none
Cc1nn(-c2ccccc2)c(C)c1/C=N\N1CCN(Cc2ccccc2Cl)CC1	none (no result: CendR NRP1 mod, aDG glyco up)
O=C(CCNS(=O)(=O)c1ccc(Br)cc1)NCCc1ccc(Cl)cc1	CendR NRP1 mod 27
COc1ccc(-c2cc(NC(=O)Cc3c[nH]c4ccccc34)ccc2Nc2cccnc2)cc1F	none (no result: CendR NRP1 mod, aDG glyco up)
COc1ccc2nc3cccc(OC)c3nc2c1	CendR NRP1 mod 31
O=C(CSc1nnc(-c2cccnc2)n1-c1ccc(Cl)cc1)Nc1ccccc1-c1ccccc1	none (no result: CendR NRP1 mod, aDG glyco up)
COC(=O)C1CCC(=S)N1C(=O)c1ccccc1 (configuration not stated)	none
O=C(N/N=C\C=C\c1ccc2c(c1)OCO2)c1ccc(F)cc1	none
COc1ccc(C(=O)c2cnc(/N=C/N(C)C)s2)cc1	CendR NRP1 mod 31.5
COc1ccc(CNC(=O)c2cc(S(=O)(=O)N3CCCCC3)ccc2N2CCOCC2)cc1OC	none
CC(Oc1ccc(Cl)cc1Cl)C(=O)Nc1ccncc1 (configuration not stated)	none
Cc1onc(-c2c(F)cccc2Cl)c1C(=O)Nc1nnc(C(F)(F)F)s1	none
Cc1ccccc1NC1=C/C(=N\S(=O)(=O)c2cccs2)c2ccccc2C1=O	none
COc1cc(NC(=O)C2CCCN(S(=O)(=O)c3ccc(C)c(C)c3)C2)cc(OC)c1 (configuration not stated)	none (no result: CendR NRP1 mod, aDG glyco up)
Cn1nc(C(C)(C)C)cc1C(=O)N1CCCC(c2cc(C(=O)NCc3ccccc3)no2)C1 (configuration not stated)	none
COc1cccc(C2=NNC(=NCc3ccccc3)SC2)c1	CendR NRP1 mod 30.7
COc1ccc(N2CCN(c3cncc(C)n3)CC2)cc1	none
COc1ccc2c(c1)c(C(=O)N/N=C/c1ccc(Br)cc1)c(C)n2C	CendR NRP1 mod 26.0
Cc1cccc(N2CCN(C(=O)c3ccnn3C)CC2)c1C	CendR NRP1 mod 24.8
CCC1(CC)C(=O)NN(c2ccccc2)C1=O	CendR NRP1 mod 27
CCOC(=O)[C@]12CCCCC/C=C\1N(CCc1ccc(Cl)cc1)C(=O)[C@H]2CC(=O)NCCc1ccccc1OC	none (no result: CendR NRP1 mod, aDG glyco up)

High-throughput results from PubChem.
